Assay results taken from PMC2233868 (The Journal of General Physiology, 2002).
“And” between values parts separate entries of the source, which are not always exact repeats. Equal values may be shown once. “Also recorded” adds a separate entry of the source. Read-outs that look alike come from different tables or passages of the source.

Assays:
[1] = tested on: volume-regulated anion channels (VRAC); assay: Whole cell membrane current; settings: for membrane leakiness: extracellular ATP 10 mM or higher, high concentrations of ADP; for r = k12(0)/k10(0) / δ, electrical distance of binding site inside the channel: pooled cells; for voltage dependence of VRAC block / effect on outward component of VRAC current: total nucleotide concentration 1 mM; for effect on outward component of VRAC current: HTS 17%
[2] = tested on: bovine aortic endothelial cells (BAEC); format: cell-based
prostate cancer cells = settings: ref Sauer et al., 2000; cited from earlier work
[3] = tested on: cultured ciliary epithelial cells; settings: ref Mitchell et al., 1998; cited from earlier work
[4] = tested on: bovine aortic endothelial cells (BAEC); settings: disruption of the actin cytoskeleton; ref Koyama et al., 2001; cited from earlier work
[5] = tested on: bovine aortic endothelial cells (BAEC); assay: HTS-induced Ca2+ oscillations, fura-2 fluorescence; format: cell-based; settings: HTS 40%; glibenclamide 100 μM
[6] = tested on: bovine aortic endothelial cells (BAEC); assay: HTS-induced NO production, DAF-2 fluorescence; format: cell-based
Outline: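 NO was imaged with DAF-2 in first-subculture bovine aortic endothelial cells bathed in modified Krebs solution (1.5 mM Ca2+, pH 7.3), made hypotonic with distilled water. Fluorescence in each experiment was normalized to a reference image taken before the hypotonic challenge. n = cells examined; mean ± SEM; Student's unpaired t test, P < 0.05 significant.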

[7] = tested on: bovine aortic endothelial cells (BAEC); assay: Ca2+ transients induced by exogenously applied ATP, fura-2; format: cell-based; settings: exogenous ATP 1 μM
Outline: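 [Ca2+]i tracked by fura-2 fluorescence using digital fluorescence microscopy at room temperature (20–25°C). Mean ± SEM; Student's unpaired t test, P < 0.05 significant.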

[8] = tested on: VRAC currents in BC3H1 and C2C12 cells; settings: concentrations up to 100 μM; ref Voets et al., 1997; cited from earlier work
[9] = tested on: large conductance anion channel (368 pS); settings: ref Li et al., 2000; cited from earlier work
[10] = 10 or 20 mM extracellular ADP, extracellular Cl− 2 mM
[11] = fit to simplified Eq. 2, total nucleotide 1 mM
[12] = representative data, Figs. 4 C (dashed line) and 5 B, Eq. 2
[13] = fit to Eq. 1, extracellular ATP total 1 mM
[14] = representative cell, Fig. 4 C solid line, Eq. 1
[15] = 20% HTS, 10 min, fluoxetine 1 μM, glibenclamide 100 μM, tamoxifen 10 μM, verapamil 10 μM, P < 0.01

Compound: Nc1ncnc2c1ncn2[C@@H]1O[C@H](COP(=O)(O)OP(=O)(O)O)[C@@H](O)[C@H]1O [ADP]
- effect on outward component of VRAC current in low Cl− hypotonic solution ([1]; 1 mM extracellular ADP, extracellular Cl− 2 mM): still inhibited
- effect on inward current in low Cl− hypotonic solution [1, 10]: virtually no effect
- effect on outward current in low Cl− hypotonic solution [1, 10]: significantly enhanced
- membrane leakiness [1]: did not cause membrane leakiness
- r = k12(0)/k10(0) [1, 11]: 0.23 ± 0.05
- δ, electrical distance of binding site inside the channel [1, 11]: 0.48 ± 0.01
- r of the fitted curve [1, 12]: 0.26
- δ of the fitted curve [1, 12]: 0.40
- voltage dependence of VRAC block [1]: less voltage sensitive; also recorded: bell-shaped voltage-dependent inhibition

Compound: Nc1ncnc2c1ncn2[C@@H]1O[C@H](COP(=O)(O)O)[C@@H](O)[C@H]1O [AMP]
- voltage dependence of VRAC block [1]: weakly voltage-dependent

Compound: Nc1ncnc2c1ncn2[C@@H]1O[C@H](COP(=O)(O)OP(=O)(O)OP(=O)(O)O)[C@@H](O)[C@H]1O [ATP]
- activation of a VRAC-like current in isotonic solutions ([1]; exogenous ATP, isotonic solution): did not activate
- membrane leakiness [1]: induced membrane leakiness
- membrane potential of maximum inhibition of outward VRAC current ([1]; extracellular ATP total 1 mM, free 0.15 mM): 30–40 mV
- r = k12(0)/k10(0) [1, 13]: 0.38 ± 0.08
- δ, electrical distance of binding site inside the channel [1, 13]: 0.41 and 0.41 ± 0.03
- r = k12(0)/k10(0) [1, 11]: 0.42 ± 0.16
- δ, electrical distance of binding site inside the channel [1, 11]: 0.42 ± 0.02
- r of the fitted curve [1, 14]: 0.29
- δ of the fitted curve [1, 14]: 0.42
- r of the fitted curve [1, 12]: 0.22
- δ of the fitted curve [1, 12]: 0.43
- voltage dependence of VRAC block [1]: marked voltage dependency
- effect on outward component of VRAC current [1]: inhibited

Compound: C[C@H]1CCC/C=C/[C@@H]2C[C@H](O)C[C@H]2[C@H](O)/C=C/C(=O)O1 [Brefeldin A, brefeldin A]
- effect on HTS-induced ATP release ([2]; pretreated with 3 μg/ml for 2.5 h, HTS 20%): did not, however, affect
- effect on HTS-induced VRAC currents ([1]; pretreated with 3 μg/ml for 2.5 h, HTS 20%, −50 mV and 100 mV): did not, however, affect

Compound: Nc1ccn([C@@H]2O[C@H](COP(=O)(O)OP(=O)(O)OP(=O)(O)O)[C@@H](O)[C@H]2O)c(=O)n1 [CTP]
- r = k12(0)/k10(0) [1, 11]: 0.21 ± 0.09
- δ, electrical distance of binding site inside the channel [1, 11]: 0.47 ± 0.02
- r of the fitted curve [1, 12]: 0.057
- δ of the fitted curve [1, 12]: 0.44
- voltage dependence of VRAC block [1]: bell-shaped voltage-dependent inhibition

Compound: Nc1nc2c(ncn2[C@@H]2O[C@H](COP(=O)(O)OP(=O)(O)OP(=O)(O)O)[C@@H](O)[C@H]2O)c(=O)[nH]1 [GTP]
- r = k12(0)/k10(0) [1, 11]: 0.70 ± 0.30
- δ, electrical distance of binding site inside the channel [1, 11]: 0.41 ± 0.06
- r of the fitted curve [1, 12]: 0.24
- δ of the fitted curve [1, 12]: 0.44
- voltage dependence of VRAC block [1]: bell-shaped voltage-dependent inhibition

Compound: O=C(O)c1cc([N+](=O)[O-])ccc1NCCCc1ccccc1 [NPPB]
- effect on ATP release (prostate cancer cells): suppressed
- effect on ATP release [3]: suppressed

Compound: O=c1ccn([C@@H]2O[C@H](COP(=O)(O)OP(=O)(O)OP(=O)(O)O)[C@@H](O)[C@H]2O)c(=O)[nH]1 [UTP]
- r = k12(0)/k10(0) [1, 11]: 0.14 ± 0.05
- δ, electrical distance of binding site inside the channel [1, 11]: 0.39 ± 0.04
- r of the fitted curve [1, 12]: 0.13
- δ of the fitted curve [1, 12]: 0.42
- voltage dependence of VRAC block [1]: bell-shaped voltage-dependent inhibition

Compound: Nc1ncnc2c1ncn2[C@@H]1O[C@H](CO)[C@@H](O)[C@H]1O [adenosine]
- effect on outward component of VRAC current [1]: does not inhibit

Compound: C=C1[C@@H](C)[C@H]2[C@H](Cc3ccccc3)NC(=O)[C@]23OC(=O)/C=C/[C@H](O)CCC[C@@H](C)C/C=C/[C@H]3[C@@H]1O [cytochalasin B]
- effect on HTS-induced ATP release [4]: does not inhibit

Compound: CNCCC(Oc1ccc(C(F)(F)F)cc1)c1ccccc1 (centres unmarked) [fluoxetine]
- effect on HTS-induced ATP release [2, 15]: Inhibition
- effect on HTS-induced Ca2+ oscillations [5]: abolished
- effect on HTS-induced NO production [6]: abolished

Compound: COc1ccc(Cl)cc1C(=O)NCCc1ccc(S(=O)(=O)NC(=O)NC2CCCCC2)cc1 [glibenclamide]
- effect on HTS-induced ATP release [2, 15]: Inhibition
- effect on HTS-induced Ca2+ oscillations [5]: abolished
- effect on HTS-induced NO production [6]: abolished
- effect on Ca2+ transients induced by exogenously applied ATP [7]: did not affect
- effect on ADP-induced outward current ([1]; 100 μM, low Cl− hypotonic solution, unpublished data): suppressed

Compound: CC/C(=C(\c1ccccc1)c1ccc(OCCN(C)C)cc1)c1ccccc1 [tamoxifen]
- effect on HTS-induced ATP release [2, 15]: Inhibition
- effect on VRAC currents [8]: did not significantly inhibit
- effect on ATP release (prostate cancer cells): effective
- effect on large conductance anion channel [9]: activates

Compound: COc1ccc(CCN(C)CCCC(C#N)(c2ccc(OC)c(OC)c2)C(C)C)cc1OC (centres unmarked) [verapamil]
- effect on HTS-induced ATP release [2, 15]: Inhibition
- effect on HTS-induced Ca2+ oscillations [5]: abolished
- effect on HTS-induced NO production [6]: abolished
